Data: ChEMBL document CHEMBL2396619, “Synthesis and neuroprotective effect of E-3,4-dihydroxy styryl aralkyl ketones derivatives against oxidative stress and inflammation” (Bioorg Med Chem Lett, 2013)
The source made the active and inactive calls. The calls are words filed in the database; no cut-off is given here.

How the values were obtained:
[1] = tested on: BV-2; assay: Antineuroinflammatory activity in mouse BV2 cells assessed as reduction of LPS-induced nitric oxide production treated 3 hrs before LPS addition measured after 24 hrs by Griess assay; assay type: functional, cell-based
In short: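 LPS-stimulated BV2 microglia; nitrite in culture supernatant measured by Griess assay: supernatant mixed with an equal amount of Griess reagent, incubated in the dark, absorbance read at 540 nm.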

[2] = Cytotoxicity against mouse BV2 cells assessed as cell viability at 50 uM after 24 hrs by MTT assay; assay type: cell-based, BV-2; conditions: read-out: Activity
In short: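 BV2 cells exposed to compounds at up to 50 µM for up to 24 h; viability determined by MTT assay.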

[3] = tested on: Radical scavenging activity; assay: Antioxidant activity assessed as DPPH free radical scavenging activity at 50 uM after 60 mins by spectrophotometry; assay type: functional
[4] = tested on: PC-12; assay: Neuroprotective activity in rat PC12 cells assessed as protection against H2O2-induced reduction of cell viability at 10 uM treated 3 hrs before H2O2 addition measured after 5 hrs by MTT assay; assay type: functional, cell-based
In short: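 PC12 cells pretreated with compound at 10 µM for 3 h, then exposed to 500 µM H2O2 for 5 h. Viability measured by MTT and expressed as OD(treated)/OD(control) ×100%, with untreated cells (no compound, no H2O2) set to 100%. Mean ± SD, n = 3.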

[5] = tested on: Radical scavenging activity; assay: Antioxidant activity assessed as DPPH free radical scavenging activity after 60 mins by spectrophotometry; assay type: functional
[6] = tested on: BV-2; assay: Ratio of caffeic acid phenethyl ester IC50 to compound IC50 for antineuroinflammatory activity in mouse BV2 cells assessed as reduction of LPS-induced nitric oxide production; assay type: functional
[7] = Ratio of caffeic acid phenethyl ester IC50 to compound IC50 for DPPH free radical scavenging activity

Structure (SMILES) | IC50 [1] [µM] | IC50 [5] [µM] | viability at 24 h, 50 µM [2] [%] | inhibition [3] | Activity [4] | Ratio IC50 [6] | Ratio IC50 [7]
O=C(/C=C/c1ccc(O)c(O)c1)CCc1ccccc1 | 14.1 | 12.7 | > 90 | – | Active | – | –
COc1ccc(CCC(=O)/C=C/c2ccc(O)c(O)c2)c(OC)c1 | 10.6 | 14 | > 90 | – | Active | – | –
CC(=O)Oc1ccc(/C=C/C(=O)OCCc2ccccc2)cc1OC(C)=O | – | – | – | inactive | – | – | –
O=C(/C=C/c1ccc(O)c(O)c1)CCc1cccc(Cl)c1 | 10.3 | 11.1 | > 90 | – | Active | – | –
COc1ccc(CCC(=O)/C=C/c2ccc(O)c(O)c2)cc1OC | 14.5 | 13.2 | > 90 | – | Active | – | –
COc1cc(CCC(=O)/C=C/c2ccc(O)c(O)c2)ccc1O | 6.3 | 12.1 | > 90 | – | Active | – | –

The next lines start with results.

IC50 [1] [µM] | IC50 [5] [µM] | Structure (SMILES) | viability at 24 h, 50 µM [2] [%] | inhibition [3] | Activity [4] | Ratio IC50 [6] | Ratio IC50 [7]
9.3 | – | COc1ccc(CCC(=O)/C=C/c2ccc(OC(C)=O)c(OC(C)=O)c2)c(OC)c1 | > 90 | inactive | Active | – | –
5.9 | 10.6 | O=C(/C=C/c1ccc(O)c(O)c1)CCCCc1ccccc1 | > 90 | – | Active | – | –
12.3 | – | CC(=O)Oc1ccc(/C=C/C(=O)CCc2ccccc2)cc1OC(C)=O | > 90 | inactive | Active | – | –
4.2 | – | CC(=O)Oc1ccc(/C=C/C(=O)CCCCc2ccccc2)cc1OC(C)=O | > 90 | inactive | Active | 1.5 | –
6.4 | 9.2 | O=C(/C=C/c1ccc(O)c(O)c1)CCCc1ccccc1 | > 90 | – | Active | – | 1.3
5.3 | – | CC(=O)Oc1ccc(/C=C/C(=O)CCCc2ccccc2)cc1OC(C)=O | > 90 | inactive | Active | – | –
5.5 | – | COc1cc(CCC(=O)/C=C/c2ccc(OC(C)=O)c(OC(C)=O)c2)ccc1O | > 90 | inactive | Active | – | –
8.3 | – | CC(=O)Oc1ccc(/C=C/C(=O)CCc2cccc(Cl)c2)cc1OC(C)=O | > 90 | inactive | Active | – | –
12.6 | – | COc1ccc(CCC(=O)/C=C/c2ccc(OC(C)=O)c(OC(C)=O)c2)cc1OC | > 90 | inactive | Active | – | –
